Measurements taken from ChEMBL document CHEMBL4020752, “Synthesis and biological activity of new phthalimides as potential anti-inflammatory agents” (Bioorg Med Chem, 2017).
In brackets after ≈: the same amount, converted by molar mass. Activity calls are given as the source filed them. The rule behind the calls is not given here.

Assays:
[1] = test system: RAW264.7; assay: Anti-inflammatory activity in mouse RAW264.7 cells assessed as inhibition of LPS-induced NO production by measuring […] level at 20 ug/ml after 22 hrs by Griess assay (reference value: 25.31 uM); assay type: functional
Method in brief: (§1)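 RAW 264.7 cells seeded at 2×10^5/well, grown 24 h at 37 °C in 5% CO2, washed twice with PBS, given fresh medium, then exposed to LPS 1 µg/mL with or without test compound for 22 h. Nitrite in the medium read by Griess reagent at 540 nm against a sodium nitrite standard curve. IC50 obtained by nonlinear regression of % inhibition vs concentration. Means ± SD of three independent experiments.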

[2] = test system: RAW264.7; assay: Anti-inflammatory activity in mouse RAW264.7 cells assessed as inhibition of LPS-induced NO production by measuring remaining NO level at 20 ug/ml after 22 hrs by Griess assay relative to control; assay type: functional; method in brief: as §1
[3] = test system: RAW264.7; assay: Anti-inflammatory activity in mouse RAW264.7 cells assessed as inhibition of LPS-induced NO production at 50 uM after 22 hrs by Griess assay relative to control; assay type: functional; conditions: RAW264.7, 22 h; method in brief: as §1
[4] = test system: RAW264.7; assay: Anti-inflammatory activity in mouse RAW264.7 cells assessed as inhibition of LPS-induced NO production by measuring remaining NO level at 50 uM after 22 hrs by Griess assay relative to control; assay type: functional; method in brief: as §1
[5] = test system: RAW264.7; assay: Anti-inflammatory activity in mouse RAW264.7 cells assessed as inhibition of LPS-induced NO production by measuring […] level at 50 uM after 22 hrs by Griess assay (reference value: 25.31 uM); assay type: functional; method in brief: as §1
[6] = target: T1, Interferon regulatory factor 3 (Mus musculus) (UniProt P70671); assay: Inhibition of LPS-stimulated IRF-3 phosphorylation at Ser-396 residue in mouse RAW264.7 cells up to 20 ug/ml preincubated for 30 mins followed by LPS stimulation for 30 mins by Western blot analysis; assay type: cell-based
T1 sequence (whole entry): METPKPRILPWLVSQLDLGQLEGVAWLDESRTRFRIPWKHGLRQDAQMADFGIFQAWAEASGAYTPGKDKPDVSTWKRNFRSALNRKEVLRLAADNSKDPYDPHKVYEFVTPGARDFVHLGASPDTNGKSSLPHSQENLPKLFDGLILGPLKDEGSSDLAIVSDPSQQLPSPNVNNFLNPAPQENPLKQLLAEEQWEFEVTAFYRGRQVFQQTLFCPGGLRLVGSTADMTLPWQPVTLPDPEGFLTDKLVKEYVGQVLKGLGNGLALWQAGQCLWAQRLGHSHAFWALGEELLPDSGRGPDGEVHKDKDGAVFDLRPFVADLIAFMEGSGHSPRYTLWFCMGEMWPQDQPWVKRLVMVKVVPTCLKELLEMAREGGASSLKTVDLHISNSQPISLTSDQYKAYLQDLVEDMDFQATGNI
Method in brief: (§2)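 Pretreatment with a range of compound concentrations for 30 min, then LPS 1 µg/mL for 30 min. IκBα, phospho-protein and related protein levels analysed by western blot.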

[7] = test system: RAW264.7; assay: Downregulation of LPS-stimulated TNF-alpha protein expression level in mouse RAW264.7 cells up to 20 ug/ml preincubated for 30 mins followed by LPS stimulation for 4 hrs by Western blot analysis; assay type: functional, cell-based
Method in brief: (§3)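 RAW 264.7 cells pretreated with a range of compound concentrations for 30 min, then stimulated with LPS 1 µg/mL for 4 h. Total protein extracted and cytokine levels analysed by western blotting.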

[8] = organism: Mus musculus; assay: Inhibition of IkB kinase in LPS-stimulated mouse RAW264.7 cells assessed as reduction in IkB-alpha phosphorylation up to 20 ug/ml preincubated with cells followed by LPS stimulation for 30 mins by Western blot analysis; method in brief: as §2
[9] = test system: RAW264.7; assay: Downregulation of IFN-beta mRNA level in LPS-stimulated mouse RAW264.7 cells up to 20 ug/ml preincubated with cells followed by LPS stimulation for 4 hrs by RT-PCR method; assay type: functional, cell-based
Method in brief: (§4)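 Cells pretreated with compound for 30 min, then stimulated with LPS 1 µg/mL for 4 h. Total RNA extracted and cytokine mRNA measured by real-time PCR. Means ± SD of triplicate tests.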

[10] = test system: RAW264.7; assay: Downregulation of IkB-alpha level in LPS-stimulated mouse RAW264.7 cells up to 20 ug/ml preincubated with cells followed by LPS stimulation for 30 mins by Western blot analysis; assay type: functional, cell-based; method in brief: as §2
[11] = test system: RAW264.7; assay: Downregulation of LPS-stimulated IL-1beta mRNA expression level in mouse RAW264.7 cells preincubated for 30 mins followed by LPS stimulation for 4 hrs by RT-PCR method; assay type: functional, cell-based; method in brief: as §4
[12] = Cytotoxicity against mouse RAW264.7 cells assessed as survival at 40 ug/ml after 22 hrs by MTT assay relative to control; assay type: cell-based; conditions: read-out: Survival
Method in brief: (§5)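 RAW 264.7 cells were grown in DMEM with 10% heat-inactivated FBS at 37 °C and 5% CO₂, then plated at 2×10^5 per well for 24 h. After washing, cells received 1 µg/mL LPS with or without compound (up to 40 µg/mL) for 22 h. After the Griess read, MTT (final 500 µg/mL) was added for 3 h at 37 °C. Formazan was dissolved in DMSO and read at 570 nm, giving % survival versus control.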

[13] = test system: RAW264.7; assay: Downregulation of LPS-stimulated iNOS mRNA expression level in mouse RAW264.7 cells preincubated for 30 mins followed by LPS stimulation for 4 hrs by RT-PCR method; assay type: functional, cell-based
[14] = test system: RAW264.7; assay: Downregulation of IKKbeta level in LPS-stimulated mouse RAW264.7 cells up to 20 ug/ml preincubated with cells followed by LPS stimulation for 16 hrs by Western blot analysis; assay type: functional, cell-based
Method in brief: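 RAW 264.7 cells pretreated with a range of compound concentrations, then stimulated with LPS 1 µg/mL for 16 h. IKK protein analysed by western blotting.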

[15] = Cytotoxicity against mouse RAW264.7 cells assessed as survival up to 20 ug/ml after 22 hrs by MTT assay relative to control; assay type: cell-based; conditions: read-out: Survival; method in brief: as §5
[16] = test system: RAW264.7; assay: Downregulation of LPS-stimulated IL-1beta protein expression level in mouse RAW264.7 cells up to 20 ug/ml preincubated for 30 mins followed by LPS stimulation for 4 hrs by Western blot analysis; assay type: functional, cell-based; method in brief: as §3
[17] = test system: RAW264.7; assay: Upregulation of HO-1 protein level in LPS-stimulated mouse RAW264.7 cells at 20 ug/ml preincubated for 30 mins followed by LPS stimulation for 16 hrs by Western blot method; assay type: functional, cell-based
Method in brief: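 RAW 264.7 cells pretreated with compound for 30 min, then stimulated with LPS 1 µg/mL for 16 h. HO-1 protein measured by western blotting.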

[18] = test system: RAW264.7; assay: Anti-inflammatory activity in mouse RAW264.7 cells assessed as inhibition of LPS-induced NO production after 22 hrs by Griess assay; assay type: functional, cell-based; method in brief: as §1
[19] = test system: RAW264.7; assay: Downregulation of LPS-stimulated iNOS protein expression level in mouse RAW264.7 cells preincubated for 30 mins followed by LPS stimulation for 16 hrs by Western blot analysis; assay type: functional, cell-based
Method in brief: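 Cells pretreated with a range of compound concentrations for 30 min, then stimulated with LPS 1 µg/mL for 16 h. iNOS protein analysed by western blot.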

[20] = organism: Mus musculus; assay: Inhibition of NF-kB transcriptional activity in LPS-stimulated mouse RAW264.7 cells up to 20 ug/ml preincubated for 2 hrs followed by LPS stimulation for 16 hrs by SEAP reporter gene assay
Method in brief: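 RAW-SEAP cells cultured 24 h, pretreated with compound for 2 h, then given LPS 1 µg/mL for 16 h. Supernatants heated at 65 °C for 5 min and reacted with buffer (2 M diethanolamine, 1 mM MgCl2, 500 µM MUP) in the dark at 37 °C for 1 h. Fluorescence read at ex 360/em 449 nm, normalized to protein, expressed relative to vehicle control without LPS.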

Row | Compound | Activity [1] [µM] | Activity [2] [%] | other results
1 | COc1cc(OC)c2c(c1)C(=O)N(CCOC(=O)CCl)C2=O | 12.14 | 48.9 | 
2 | Cc1cccc(CN2C(=O)c3cc(O)cc(O)c3C2=O)c1 | 10.36 | 41.7 | 
3 | CCCN1C(=O)c2cc(OC)cc(OC)c2C1=O | 23.24 | 93.5 | 
4 | COc1cc(OC)c2c(c1)C(=O)N(Cc1cccc(F)c1)C2=O | 18.65 | 75.1 | 
5 | CCN1C(=O)c2cc(O)cc(O)c2C1=O | 21.12 | 85 | 
6 | CCCCN1C(=O)c2cc(O)cc(O)c2C1=O | 18.24 | 73.4 | 
7 | CC1CCN=C(N)S1.Cl (centres undefined) |  |  | inhibition at 50 µM [3]: 98%; Activity [4]: 2%; Activity [5]: 0.5 µM
8 | CCCCCN1C(=O)c2cc(O)cc(O)c2C1=O | 11.3 | 45.5 | 
9 | COc1cc(OC)c2c(c1)C(=O)N(CC(C)C)C2=O | 21.45 | 86.3 | 
10 | CCCCCCN1C(=O)c2cc(O)cc(O)c2C1=O | 1.98 | 8 | 
11 | O=C1c2cc(O)cc(O)c2C(=O)N1Cc1ccccc1Br | 9.65 | 38.8 | 
12 | CCC(=O)OCCN1C(=O)c2cc(OC)cc(OC)c2C1=O | 25.31 | 101.9 | 
13 | O=C1c2cc(O)cc(O)c2C(=O)N1Cc1ccccc1F | 11.76 | 47.3 | 
14 | COc1cc(OC)c2c(c1)C(=O)N(CCO)C2=O | 24.8 | 99.8 | 
15 | COc1cc(OC)c2c(c1)C(=O)N(Cc1cccc(C)c1)C2=O | 18.43 | 74.2 | 
16 | COc1cc(OC)c2c(c1)C(=O)N(CCOC(C)=O)C2=O | 24.13 | 97.1 | 

Row | Compound | Activity [1] [µM] | Activity [2] [%] | other results
17 | CCCN1C(=O)c2cc(O)cc(O)c2C1=O | 20.71 | 83.3 | 
18 | CCCCCCCN1C(=O)c2cc(O)cc(O)c2C1=O | 0.72 | 2.9 | inhibition [6]: Active; Activity [7]: Active; inhibition [8]: Active; Activity [9]: Active; Activity [10]: Active; Activity [11]: Dose-dependent effect; viability at 22 h, 40 ug/ml [12]: 17%; Activity [13]: Dose-dependent effect; Activity [14]: Active; viability at 22 h [15]: > 95%; Activity [16]: Active; Activity [17]: Active; inhibition [18]: Dose-dependent effect; IC50 ([18]; RAW264.7, 22 h): 8.7 µg/mL (≈ 31.4 µM); Activity [19]: Dose-dependent effect; inhibition [20]: Active
19 | CCCCN1C(=O)c2cc(OC)cc(OC)c2C1=O | 19.7 | 79.3 | 
20 | CC(C)CN1C(=O)c2cc(O)cc(O)c2C1=O | 21.07 | 84.8 | 
21 | CC(C)N1C(=O)c2cc(O)cc(O)c2C1=O | 20.47 | 82.4 | 
22 | CCN1C(=O)c2cc(OC)cc(OC)c2C1=O | 10.81 | 43.5 | 
23 | COc1cc(OC)c2c(c1)C(=O)N(Cc1ccccc1F)C2=O | 18.87 | 75.9 | 
24 | CCCCCCCN1C(=O)c2cc(OC)cc(OC)c2C1=O | 20.99 | 84.5 | 
25 | COc1cc(OC)c2c(c1)C(=O)N(Cc1ccc(Br)cc1)C2=O | 20.16 | 81.1 | 
26 | CCCCCCN1C(=O)c2cc(OC)cc(OC)c2C1=O | 23.01 | 92.6 | 
27 | O=C1c2cc(O)cc(O)c2C(=O)N1Cc1ccc(Br)cc1 | 8.04 | 32.4 | 
28 | COc1cc(OC)c2c(c1)C(=O)N(C(C)C)C2=O | 24.34 | 97.9 | 
29 | COc1cc(OC)c2c(c1)C(=O)N(Cc1ccccc1Br)C2=O | 20.79 | 83.7 | 
30 | O=C1c2cc(O)cc(O)c2C(=O)N1Cc1cccc(F)c1 | 10.46 | 42.1 | 
31 | CCCCCN1C(=O)c2cc(OC)cc(OC)c2C1=O | 18.6 | 74.8 | 
